DENV2 CPE – protects cells from dengue virus 2 cytopathic effect | CPE inhibition, % at 9.99 µM | DENV2-infected cells, cytopathic effect rescue, plate reader | AID 651640 | 1.7% of 350,000 active; in the data active = CPE inhibition above about 20%, passing the limit was not always enough; inconclusive = no clear call, values can overlap the other calls; tested in BHK-21 cells;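 note: 0% = median of neutral control wells and 100% = median of positive control wells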
Cneo AK release – causes C. neoformans cell lysis; adenylate kinase release luminescence, 4 h; normalised: neutral wells 0, clomiphene wells 100; lysis activity, % at 15 µM; 0.2% of 360,000 active;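 active = mean lysis activity across replicates of at least 80%, whatever share of replicates individually reach that level; inactive = mean lysis activity below 80%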
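Test system: log-phase Cryptococcus neoformans yeast cells; Quantity: yeast cell density of 5 × 10^6 cells/mL; Buffer or medium: YPD; Doses: single compound concentration per well; Timing: 4 h at 37 °C static, read 1 h later; Measured by: AK luminescence; Read-out basis: lysis from increased AK signal; Control set: Clomiphene as positive control.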
Ecoli rRNA inh – inhibits bacterial ribosomal RNA function over humanized ribosomes. E. coli WT GFP vs humanized-ribosome RFP mutants, fluorescence, 24 h; hits give low values; DMSO median 0, no signal -100. GFP signal change (wild-type ribosome), % (no concentration beside the values). 1.6% of 350,000 active;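 active = significant combined selectivity score with lowered wild-type GFP, culture density cut under 30%, mutant RFP and density less affected; inactive = any of these conditions unmet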
E-sel inducer – induces E-selectin expression in human endothelial cells | activation, % at 7.58 µM | HUVEC E-selectin immunofluorescence imaging; normalized: neutral wells 0, TNF-alpha wells 100 | 0.37% of 260,000 active;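 active = mean E-selectin-positive cell signal at least 10% of the positive control, reached in at least 60% of replicates, without over 20% cell loss; inconclusive = no rule given, readout overlaps actives, possibly toxicity-flagged; inactive = the rest, including those meeting only one limit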
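assay system = HUVEC, human umbilical vein endothelial cells | input = 3,000 HUVEC seeded per well | medium = EGM-2 growth medium on 0.1% gelatin-coated wells | dosing = one compound dose added by pin transfer | signal = immunofluorescence imaging | read-out basis = % PE-positive cells | control set = TNF-alpha, DMSO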
miR122 inh – inhibitors of miR-122 in Huh7 cells; Huh7 miR-122 Renilla luciferase sensor, 48 h; neutral wells = 0, positive control = 100; 0.3% of 340,000 active; activation (reporter increase), % at 12.5 µM;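 active = mean replicate activation score at least 90 and every replicate individually at or above 90; inconclusive = only one of the two criteria met; inactive = neither criterion met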;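 note: higher luciferase means less miR-122 activity so hits act as miR-122 inhibitors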
* = called active by the depositor; ? = inconclusive; nt = no result shown; [ ] = dose if it differs, or a comment. A selection: hits, their analogues and other compounds. The true share with any hit is near 3.1%.

SMILES | DENV2 CPE | Cneo AK release | Ecoli rRNA inh | E-sel inducer | miR122 inh
Cc1cc(C)n2c(Nc3ccc4c(c3)OCCO4)c(CC(C)C)nc2n1 | 46.0* | nt | 1.6 | 1.5 | nt
CO[C@@H]1CN(C)C(=O)c2cc(NS(=O)(=O)CC(F)(F)F)ccc2OC[C@H](C)N(CC2CCCCC2)C[C@H]1C | 13.1 | -0.3 | -6.5 | -0.2 | nt
Cc1ccc(NC(=O)CN(C)CC(=O)Nc2ccc(F)c(Cl)c2)cc1 | -1.0 | 4.0 | -52.5 | nt | 3.0
COCC(=O)Nc1ccc2c(c1)C(=O)N(C)C[C@@H](OC)[C@H](C)CN(Cc1cncnc1)[C@H](C)CO2 | -6.5 | -3.7 | 4.5 | -0.3 | -1.5[16.7 µM]
CNC[C@H]1Oc2c(NC(=O)CCC(F)(F)F)cccc2C(=O)N([C@H](C)CO)C[C@@H]1C | nt | nt | 2.5 | nt | nt
Cc1ccsc1CN(C)Cc1nc(C2CC2)no1 | -0.5 | nt | 0.7 | 513.1* | nt
Cc1ccc(S(=O)(=O)c2cccc(S(=O)(=O)N3CCCC3)c2)cc1S(=O)(=O)N1CCCC1 | nt | -2.7 | nt | nt | 110.4*
C[C@@H]1CCCCO[C@H](CN(C)C(=O)Nc2ccc3c(c2)OCO3)[C@@H](C)CN([C@H](C)CO)C(=O)c2cc(NC(=O)c3ccccc3)ccc2O1 | 5.4 | -0.9 | -2.9 | -0.1 | 4.8[16.7 µM]
Cc1cccc(C)c1NC(=O)CN(C)C(=O)c1ccc(-n2cncn2)c([N+](=O)[O-])c1 | -6.9 | 2.0 | 2.1 | 49.8* | -3.1
C[C@H](CO)N1C[C@H](C)[C@@H](CN(C)Cc2ccc(Cl)c(Cl)c2)Oc2c(NC(=O)CCC(F)(F)F)cccc2C1=O | 22.4* | 0.0 | 6.3 | 0.3 | 49.5
COc1ccccc1NS(=O)(=O)c1cc(NC(=S)NCC2CCCO2)ccc1C (stereo not drawn) | 14.1 | nt | -10.4 | -0.6 | 99.2*
COc1ccc(C2=Nn3c(nnc3-c3ccccc3OC)SC2)cc1OCC1CC1 | 25.1* | 2.4 | -27.3* | 0.0 | 63.4
O=C(c1ccccc1)N1C[C@@H]2[C@H](c3ccccc31)[C@H](CO)N2C(=O)c1cccc(F)c1 | 25.8* | -2.4 | -1.2 | 0.3 | 10.0[16.7 µM]
N/C(=N\OC(=O)Nc1ccccc1)c1ncc([N+](=O)[O-])s1 | 33.2* | nt | 14.9 | 0.5 | nt
O=C(CC1CC1)N1[C@H](CO)[C@@H](c2ccccc2)C12CN(Cc1ccccc1F)C2 | 6.7 | nt | -5.5 | 0.0 | nt
COc1ccc(C)cc1NS(=O)(=O)c1ccc2c(c1)CCN2C(C)=O | -5.4 | -4.8 | 2.1 | -0.2 | 91.9*
Cc1cccc(NC(=O)/C(C#N)=C/c2ccccc2Cl)n1 | 7.9 | 4.1 | -22.5* | nt | 4.0
O=C(CCN1CCCCC1)NCC[C@H]1CC[C@@H](NC(=O)C2CCCCC2)[C@H](CO)O1 | -3.1 | nt | 2.1 | -0.1 | nt
C[C@@H]1CN([C@H](C)CO)C(=O)Cc2cc(NC(=O)Nc3ccccc3)ccc2O[C@@H]1CN(C)Cc1ccccc1 | 2.3 | 3.5 | 0.9 | nt | -3.3[16.7 µM]
CC(O)(Cc1cccnc1)c1cccs1 (stereo not drawn) | 77.0* | nt | 2.8 | 0.4 | nt
C[C@H](CO)N1C[C@H](C)[C@@H](CN(C)C(=O)CC2CC2)Oc2cc(C#CC(C)(C)O)ccc2S1(=O)=O | 1.6 | 1.0 | -1.4 | -0.3 | 2.3[16.7 µM]
Nc1[nH]c(C(=O)c2ccc(Br)cc2)c(-c2ccc(Cl)cc2)c1C(=O)NCCc1c[nH]c2ccccc12 | 44.0* | nt | nt | 0.1 | nt
COC(=O)N(C)C[C@H]1OCc2cn(nn2)CCCC(=O)N([C@@H](C)CO)C[C@H]1C | nt | nt | 0.4 | 0.0 | -2.5[16.7 µM]
O=C(COc1ccc(Br)cc1)N/N=C1/SCC(=O)N1Cc1ccco1 | ? | nt | -23.4* | -0.3 | nt
CC(=O)Nc1cccc(-c2cc(NC(C)=O)c3ncc(-c4cccc(C(C)=O)c4)n3c2)c1 | 1.6 | 0.6 | 0.9 | 1.2 | nt
COc1ccc(S(=O)(=O)N2C[C@@H](O)COC[C@@H]3O[C@H](CC(=O)NCCN4CCCCC4)CC[C@H]32)cc1 | -0.5 | -1.4 | 6.2 | 0.0 | 5.8[16.7 µM]
CC1(CCc2ccccc2)NC(=O)N(CC(=O)Nc2ccc(OC(F)F)cc2)C1=O (stereo not drawn) | -3.5 | -1.7 | -28.8* | nt | nt
